# Experimental data as given in PubChem BioAssay AID2434 (Vanderbilt High Throughput Screening Facility, 2010).
# Calls of active or inactive are those of the source.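 The calls were made as follows: active = an acetylcholine EC50 could be fitted from its dose curve with compound present at 10 µM; inactive = the rest.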
# Target: Muscarinic acetylcholine receptor M1 (Rattus norvegicus) (UniProt P08482)
# Assay: leftward shift of ACh curve by M1 PAMs, mechanism study, cell-based, ACh fold-shift, calcium, CHO-K1 (AID 2434)
# Details: CHO-K1 rat M1, Fluo-4 calcium
# Method in brief: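 Also added: acetylcholine concentration-response curve, eight concentrations; material: rat M1-expressing CHO-K1 cells, Fluo-4 loaded; signal: Fluo-4 calcium signal; buffer or medium: HBSS assay buffer with HEPES and probenecid, pH 7.4; controls: vehicle acetylcholine curve and maximal acetylcholine response; schedule: dye loading 45–60 min at 37 °C, assay at 25 °C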
# Sequence of Muscarinic acetylcholine receptor M1 (Rattus norvegicus) (P08482 whole entry, looked up): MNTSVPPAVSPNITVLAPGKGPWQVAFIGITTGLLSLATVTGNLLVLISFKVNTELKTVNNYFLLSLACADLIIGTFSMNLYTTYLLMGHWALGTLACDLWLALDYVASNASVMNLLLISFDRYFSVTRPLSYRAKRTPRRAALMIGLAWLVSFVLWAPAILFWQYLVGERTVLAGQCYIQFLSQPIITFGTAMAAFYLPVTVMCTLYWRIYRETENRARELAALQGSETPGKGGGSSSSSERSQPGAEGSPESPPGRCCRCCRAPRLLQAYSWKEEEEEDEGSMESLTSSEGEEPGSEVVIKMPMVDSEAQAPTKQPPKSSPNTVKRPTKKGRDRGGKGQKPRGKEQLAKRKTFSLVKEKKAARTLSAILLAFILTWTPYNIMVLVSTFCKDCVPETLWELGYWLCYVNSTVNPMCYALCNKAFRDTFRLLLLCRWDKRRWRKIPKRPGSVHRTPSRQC
row,Compound,outcome
1,Cc1cc(NC(=O)CS(=O)(=O)c2cn(Cc3cccc(-c4cn[nH]c4)c3)c3cc(F)cc(F)c23)no1,active
2,Cc1cc(NC(=O)CS(=O)(=O)c2cn(Cc3cc(Br)ccc3F)c3ccccc23)no1,active
3,Cn1cc(-c2cc(F)c(CN3C(=O)C(=O)c4ccccc43)c(F)c2)cn1,inactive
4,Cn1cc(-c2ccc(CN3C(=O)C(=O)c4ccccc43)c(F)c2)cn1,inactive
